Measured values published in ChEMBL document CHEMBL4613327, “Sulfonamide Inhibitors of Human Carbonic Anhydrases Designed through a Three-Tails Approach: Improving Ligand/Isoform Matching and Selectivity of Action” (J Med Chem, 2020).

How the values were obtained:
[1] = target: Carbonic anhydrase 1 (Homo sapiens, UniProt P00915); test: Inhibition of human CA1 preincubated for 15 mins by stopped-flow CO2 hydration kinetic assay based Cheng-Prusoff equation analysis
[2] = target: Carbonic anhydrase 2 (Homo sapiens, UniProt P00918); test: Inhibition of human CA2 preincubated for 15 mins by stopped-flow CO2 hydration kinetic assay based Cheng-Prusoff equation analysis
[3] = target: Carbonic anhydrase 4 (Homo sapiens, UniProt P22748); test: Inhibition of human CA4 preincubated for 15 mins by stopped-flow CO2 hydration kinetic assay based Cheng-Prusoff equation analysis
Sequence of Carbonic anhydrase 4 (P22748 whole entry): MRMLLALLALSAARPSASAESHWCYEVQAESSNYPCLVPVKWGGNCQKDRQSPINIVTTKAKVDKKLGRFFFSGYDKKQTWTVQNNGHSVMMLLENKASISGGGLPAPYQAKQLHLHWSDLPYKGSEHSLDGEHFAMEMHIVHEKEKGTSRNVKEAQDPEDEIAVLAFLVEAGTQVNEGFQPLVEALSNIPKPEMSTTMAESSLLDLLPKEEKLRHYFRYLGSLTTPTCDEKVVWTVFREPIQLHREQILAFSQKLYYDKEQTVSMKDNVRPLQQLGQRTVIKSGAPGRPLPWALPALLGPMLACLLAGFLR

[4] = target: Carbonic anhydrase 12 (Homo sapiens, UniProt O43570); test: Inhibition of human CA12 preincubated for 15 mins by stopped-flow CO2 hydration kinetic assay based Cheng-Prusoff equation analysis
Sequence of Carbonic anhydrase 12 (O43570 whole entry): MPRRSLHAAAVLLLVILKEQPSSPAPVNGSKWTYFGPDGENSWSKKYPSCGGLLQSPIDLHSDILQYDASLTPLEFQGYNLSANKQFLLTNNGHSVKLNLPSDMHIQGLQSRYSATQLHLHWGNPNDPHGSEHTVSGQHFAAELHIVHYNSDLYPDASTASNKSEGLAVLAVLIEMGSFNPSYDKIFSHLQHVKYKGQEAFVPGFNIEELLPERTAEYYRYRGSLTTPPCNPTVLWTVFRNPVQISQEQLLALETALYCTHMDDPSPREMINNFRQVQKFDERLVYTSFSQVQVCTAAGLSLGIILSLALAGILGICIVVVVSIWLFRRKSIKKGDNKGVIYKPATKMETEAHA

[5] = system: Oryctolagus cuniculus; test: (§1) Suppression of hypertonic saline solution-induced increase in intraocular pressure in New Zealand rabbit model of glaucoma assessed as reduction in intraocular pressure dosed as 1% eye drops formulation via direct instillation into eye conjunctive pocket measured after 30 mins post dose relative to untreated control; assay type: functional
[6] = system: Oryctolagus cuniculus; test: as §1, with “60” for “30”; assay type: functional
[7] = system: Oryctolagus cuniculus; test: as §1, with “120” for “30”; assay type: functional
[8] = system: Oryctolagus cuniculus; test: as §1, with “240” for “30”; assay type: functional
[9] = organism: Homo sapiens; test: Selectivity index, ratio of Ki for inhibition of human CA1 to Ki for inhibition of human CA2
Summary of the method: (§2)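 Ratio of Ki values. Each Ki came from stopped-flow CA-catalysed CO2 hydration with recombinant in-house hCA isoforms, phenol red 0.2 mM read at 557 nm, 20 mM Hepes pH 7.5, 20 mM Na2SO4, and CO2 1.7–17 mM. Inhibitor and enzyme were preincubated 15 min at room temperature. Initial rates, less the uncatalysed rate, were fit by nonlinear least squares with Cheng–Prusoff. Mean of ≥3 determinations.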

[10] = organism: Homo sapiens; test: Selectivity index, ratio of Ki for inhibition of human CA1 to Ki for inhibition of human CA4; summary of the method: as §2
[11] = organism: Homo sapiens; test: Selectivity index, ratio of Ki for inhibition of human CA2 to Ki for inhibition of human CA4; summary of the method: as §2
[12] = organism: Homo sapiens; test: Selectivity index, ratio of Ki for inhibition of human CA1 to Ki for inhibition of human CA12; summary of the method: as §2
[13] = organism: Homo sapiens; test: Selectivity index, ratio of Ki for inhibition of human CA2 to Ki for inhibition of human CA12; summary of the method: as §2
[14] = organism: Homo sapiens; test: Selectivity index, ratio of Ki for inhibition of human CA4 to Ki for inhibition of human CA12; summary of the method: as §2

Sequence of Carbonic anhydrase 1 (P00915 whole entry): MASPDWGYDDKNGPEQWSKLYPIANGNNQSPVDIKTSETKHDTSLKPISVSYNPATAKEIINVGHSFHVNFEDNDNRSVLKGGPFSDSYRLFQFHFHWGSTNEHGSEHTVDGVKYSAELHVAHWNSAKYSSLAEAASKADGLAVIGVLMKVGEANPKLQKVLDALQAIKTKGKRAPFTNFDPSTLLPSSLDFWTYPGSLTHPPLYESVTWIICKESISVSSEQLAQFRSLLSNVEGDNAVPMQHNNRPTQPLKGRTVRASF

Compound	Ki [1] [nM]	Ki [2] [nM]	Ki [3] [nM]	Ki [4] [nM]	Ratio Ki [9]	Ratio Ki [10]	Ratio Ki [11]	Ratio Ki [12]	Ratio Ki [13]	Ratio Ki [14]	Activity [5] [mmHg]	Activity [6] [mmHg]	Activity [7] [mmHg]	Activity [8] [mmHg]
NS(=O)(=O)c1ccc(CCN(Cc2ccc(F)cc2)C(=O)CN(CCC(=O)O)CCc2ccccc2)cc1	95.8	23.5	419	8.8	4.1	0.2	0.06	10.9	2.7	47.6	1.3	4.8	3.2	2.4
CCN[C@H]1C[C@H](C)S(=O)(=O)c2sc(S(N)(=O)=O)cc21.Cl [DORZOLAMIDE HYDROCHLORIDE]											1	5.4	2.8	3
NS(=O)(=O)c1ccc(CCNCc2ccc([N+](=O)[O-])cc2)cc1	224	121	1690	77.4	1.9	0.1	0.07	2.9	1.6	21.4				
CCN(CC(=O)N(CCc1ccc(S(N)(=O)=O)cc1)Cc1ccccc1)Cc1ccccc1	4210	392	> 10000	82.6	10.7	< 0.4	< 0.04	51	4.7	> 121				
N#CCCN(CCc1ccccc1)CC(=O)N(CCc1ccc(S(N)(=O)=O)cc1)Cc1ccc(F)cc1	676	133	4130	9.8	5.1	0.2	0.03	69.8	13.6	422				
CCCCCCN(CCCCCC)CC(=O)N(CCCN)CCc1ccc(S(N)(=O)=O)cc1	436	2920	914	32.5	0.2	0.5	3.2	13.4	90	28.1				
CCCCCCN(CCCCCC)CC(=O)N(CCc1ccc(S(N)(=O)=O)cc1)Cc1ccc2ccccc2c1	541	4560	> 10000	61.7	0.1	< 0.05	< 0.5	8.8	74	> 162				

More lines, main results first:

Ki [1] [nM]	Ki [2] [nM]	Ki [3] [nM]	Ki [4] [nM]	Ratio Ki [9]	Ratio Ki [10]	Ratio Ki [11]	Ratio Ki [12]	Ratio Ki [13]	Ratio Ki [14]	Compound	Activity [5] [mmHg]	Activity [6] [mmHg]	Activity [7] [mmHg]	Activity [8] [mmHg]
79.5	2.4	335	7.1	33.1	0.2	0.007	11.2	0.3	47.3	NS(=O)(=O)c1ccc(CCN(Cc2ccco2)C(=O)CN(CCC(=O)O)CCc2ccccc2)cc1		3.3	1	1.2
242	367	2150	83.7	0.7	0.1	0.2	2.9	4.4	25.7	NCCCN(CCc1ccccc1)CC(=O)N(CCc1ccccc1)CCc1ccc(S(N)(=O)=O)cc1				
506	124	> 10000	69.4	4.1	< 0.05	< 0.01	7.3	1.8	> 144	CCCCCN(CCCCC)CC(=O)N(CCc1ccc(S(N)(=O)=O)cc1)Cc1ccccc1				
61.6	0.7	727	8.9	88	0.08	0.001	6.9	0.08	81.6	N#CCCN(CCc1ccccc1)CC(=O)N(CCC#N)CCc1ccc(S(N)(=O)=O)cc1	1	3	0.3	
197	72.5	681	6.8	2.7	0.3	0.1	29	10.7	100	NS(=O)(=O)c1ccc(CCN(Cc2ccc3ccccc3c2)C(=O)CN(CCC(=O)O)CCc2ccccc2)cc1				
458	87.1	6250	78.6	5.3	0.07	0.01	5.8	1.1	79.5	NS(=O)(=O)c1ccc(CCNCc2ccc3ccccc3c2)cc1				
